The source made the active and inactive calls. The rule behind the calls is not given here.
Key:
[1] = system: Human immunodeficiency virus 1; experiment: Antiviral activity against Human immunodeficiency virus 1 3B virus infected in human MT2 cells assessed as inhibition of virus-induced cytopathic effect by colorimetry; type: functional, organism-based
Procedure, shortened: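 MT-2 cells, 1 × 10^3 per well in triplicate, infected with HIV-1 IIIB at 0.1 TCID50/cell and cultured with compounds. Viral CPE quantified by MTT colorimetry after 5 days to estimate EC50.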

[2] = system: Hepatitis C virus; experiment: Antiviral activity against Hepatitis C virus genotype 1b Con1 infected in human Huh-luc/neo-ET replicon cells assessed as reduction of replicon luciferase signal after 72 hrs by luciferase reporter assay in presence of 0% fetal bovine serum; type: functional, organism-based, Hepacivirus hominis
Procedure, shortened: (§1)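 Huh-luc/neo-ET cells without G418, incubated with serially diluted compounds in medium containing 5%, 10%, 20% or 40% (vol/vol) FBS. Firefly luciferase read after 72 h. EC50 from dose-effect curves. The 0% value is a theoretical EC50 extrapolated from the plot of EC50 versus serum level. Means ± SD of three independent experiments.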

[3] = system: Hepatitis C virus; experiment: Antiviral activity against Hepatitis C virus genotype 1b Con1 infected in human Huh-luc/neo-ET replicon cells assessed as reduction of replicon luciferase signal after 72 hrs by luciferase reporter assay in presence of 5% fetal bovine serum; type: functional, organism-based, Hepacivirus hominis; procedure, shortened: as §1
[4] = system: Hepatitis C virus; experiment: Antiviral activity against Hepatitis C virus genotype 1b Con1 infected in human Huh-luc/neo-ET replicon cells assessed as reduction of replicon luciferase signal after 72 hrs by luciferase reporter assay in presence of 20% fetal bovine serum; type: functional, organism-based, Hepacivirus hominis; procedure, shortened: as §1
[5] = system: Hepatitis C virus; experiment: Antiviral activity against Hepatitis C virus genotype 1b Con1 infected in human Huh-luc/neo-ET replicon cells assessed as reduction of replicon luciferase signal after 72 hrs by luciferase reporter assay in presence of 40% fetal bovine serum; type: functional, organism-based, Hepacivirus hominis; procedure, shortened: as §1
[6] = system: Hepatitis C virus; experiment: Antiviral activity against Hepatitis C virus genotype 1b Con1 infected in human Huh-luc/neo-ET replicon cells assessed as reduction in viral RNA level after 72 hrs by RT-PCR; type: functional, organism-based, Hepacivirus hominis
Procedure, shortened: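 Cells seeded at 1 × 10^5 per well and treated with DMSO or compound up to 250 nM for 24, 48 or 72 h. Total RNA diluted to 50 ng/μl. Replicon RNA (5′ UTR) measured in triplicate by one-step qRT-PCR, normalized to β-actin mRNA, and expressed as percent of mock control. Three independent repeats.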

[7] = system: Hepatitis C virus; experiment: Antiviral activity against Hepatitis C virus genotype 1b Con1 infected in human Huh-luc/neo-ET replicon cells assessed as viral replicon survival dosed at 100 nM incubated for 12 days followed by compound removal and reintroduction of 250 ug/ml G418 measured after 12 days post compound withdrawal; type: functional, Hepacivirus hominis
Procedure, shortened: (§2)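 Huh-luc/neo-ET cells were seeded at 2 × 10^5 per well and kept without G418 for 12 days with DMSO or up to 1 μM drug. Cells were split every 3 days, with medium and drug renewed. Drug was then removed and 250 μg/ml G418 added for 12 more days, sampling at confluence. HCV 5′UTR RNA was measured by one-step qRT-PCR, normalised to β-actin and expressed relative to mock. Viability was read by CellTiter-Glo as % of mock.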

[8] = system: Hepatitis C virus; experiment: Antiviral activity against Hepatitis C virus genotype 1b Con1 infected in human Huh-luc/neo-ET replicon cells assessed as inhibition of viral rebound dosed at 1 uM incubated for 12 days followed by compound removal and reintroduction of 250 ug/ml G418 measured after 9 days post compound withdrawal; type: functional, organism-based; conditions: Hepacivirus hominis; procedure, shortened: as §2
[9] = system: Hepatitis C virus; experiment: Antiviral activity against Hepatitis C virus genotype 1b Con1 infected in human Huh-luc/neo-ET replicon cells assessed as inhibition of viral rebound dosed at 300 nM incubated for 9 days followed by compound removal and reintroduction of 250 ug/ml G418 measured after 15 days post compound withdrawal; type: functional, organism-based; conditions: Hepacivirus hominis
Procedure, shortened: (§3)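 In a separate run, Huh-luc/neo-ET replicon cells were treated for 9 days without G418. Drug was then withdrawn and cells were kept for a 15-day rebound period under G418 selection. Surviving cells were scored as the fraction of the population that outlasted selection.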

[10] = system: Hepatitis C virus; experiment: Antiviral activity against Hepatitis C virus genotype 1b Con1 infected in human Huh-luc/neo-ET replicon cells assessed as inhibition of viral rebound dosed at 1 uM incubated for 9 days followed by compound removal and reintroduction of 250 ug/ml G418 measured after 15 days post compound withdrawal; type: functional, organism-based; conditions: Hepacivirus hominis; procedure, shortened: as §3

## O=C(O)c1cc(C(=O)O)cc(-c2ccc(-c3c4nc(c(-c5ccc(-c6cc(C(=O)O)cc(C(=O)O)c6)cc5)c5ccc([nH]5)c(-c5ccc(-c6cc(C(=O)O)cc(C(=O)O)c6)cc5)c5ccc([nH]5)c(-c5ccc(-c6cc(C(=O)O)cc(C(=O)O)c6)cc5)c5nc3C=C5)C=C4)cc2)c1
[1]
  EC50: 3.67 µM
[2]
  EC50: 6.5 nM
[3]
  EC50: 13 nM
[4]
  EC50: 39 nM
[5]
  EC50: 69 nM
[6]
  EC50: 29.2 nM
[6]; Hepacivirus hominis
  inhibition: Dose-dependent effect
[7]
  Survival: 0.007%
[8]
  inhibition: Active
[9]
  inhibition: Active
[10]
  inhibition: Active

— ChEMBL document CHEMBL1212775, “A novel class of meso-tetrakis-porphyrin derivatives exhibits potent activities against hepatitis C virus genotype 1b replicons in vitro” (Antimicrob Agents Chemother, 2010)
